RAD52 anneal inh: inhibitors of human RAD52 DNA annealing. inhibition, % at 18.7 µM. AID 651710. recombinant RAD52 DNA annealing, FRET fluorescence. P43351. 0.46% of 360,000 active;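 active = every replicate showing at least 50% inhibition; inconclusive = mean inhibition at least 50% but not in every replicate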
AF4-AF9 inh: inhibitors of human MLL-AF4/AF9 interaction | P42568 | AlphaScreen, biotin-AF4 peptide binding to FLAG-AF9 | inhibition, % at 10 µM | 0.47% of 350,000 active | AID 651704;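 active = every replicate reaching a set inhibition limit, whatever the replicate mean, cut at about 25% in these data; inconclusive = mean inhibition reaches that limit but some replicates miss it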
RAD54 branch: inhibitors of human RAD54 branch migration; Q92698; RAD54 Holliday junction branch migration, FAM/BHQ fluorescence; inhibition, % at 10.4 µM; 0.14% of 360,000 active; AID 602329;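 active = mean normalized replicate activity at least 40 and at least half of replicates scoring 40 or more; inconclusive = only one of the two criteria met; inactive = mean below 40 and under half of replicates reaching 40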;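 note: inhibitors cause a drop in the FAM fluorescence signal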
Target sequence (Q92698 whole entry, looked up): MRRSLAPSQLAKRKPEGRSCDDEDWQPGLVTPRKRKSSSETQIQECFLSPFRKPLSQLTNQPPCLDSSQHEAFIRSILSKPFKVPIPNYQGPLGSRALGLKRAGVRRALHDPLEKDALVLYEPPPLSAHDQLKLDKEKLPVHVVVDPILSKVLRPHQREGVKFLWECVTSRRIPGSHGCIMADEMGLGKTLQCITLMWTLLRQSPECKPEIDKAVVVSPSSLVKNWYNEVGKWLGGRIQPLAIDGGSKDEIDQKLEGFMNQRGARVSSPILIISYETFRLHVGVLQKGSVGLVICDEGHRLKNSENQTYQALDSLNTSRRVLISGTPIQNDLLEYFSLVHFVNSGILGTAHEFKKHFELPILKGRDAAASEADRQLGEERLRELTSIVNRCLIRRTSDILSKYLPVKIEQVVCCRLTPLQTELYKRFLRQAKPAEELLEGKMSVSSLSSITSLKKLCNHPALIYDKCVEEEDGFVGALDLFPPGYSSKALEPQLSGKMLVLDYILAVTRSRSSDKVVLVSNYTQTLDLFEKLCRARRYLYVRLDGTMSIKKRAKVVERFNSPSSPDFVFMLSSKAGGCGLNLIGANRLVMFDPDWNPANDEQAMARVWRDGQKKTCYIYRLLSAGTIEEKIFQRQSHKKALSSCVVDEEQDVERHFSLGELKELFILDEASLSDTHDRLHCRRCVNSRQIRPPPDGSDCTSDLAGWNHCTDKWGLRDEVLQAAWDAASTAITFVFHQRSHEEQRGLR
dFosB act-1: activators of mouse delta FosB homodimer; purified delta FosB, TAMRA-CDK5 oligo fluorescence polarization; percent of positive-control signal above neutral wells; activation, % at 25 µM; 0.99% of 340,000 active; AID 493131;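 active = mean activation above about 17%, with every replicate also reaching it, limit read from the data, passing the limit was not always enough; inconclusive = only one of the two conditions met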
S100A4 inh HTS: S100A4-myosin IIA interaction inhibition. P26447. S100A4/TAMRA-MyoIIA peptide fluorescence polarization. inhibition, % at 10.7 µM. 0.14% of 360,000 active. AID 652163;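 active = mean inhibition of at least 70% across replicates, with every replicate also reaching that level; inconclusive = mean inhibition reaches 70% but some replicates fall short; inactive = mean inhibition below 70%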
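Material: S100A4 monomer protein / Buffer or medium: 50 mM HEPES pH 7.2, 10 mM CaCl2, 100 mM KCl / Times: 5 min incubation before reading / Benchmarks: neutral control DMSO, positive control TFP / Reagent: labelled myosin peptide probe, 5 nM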
dFosB act-2: delta FosB (mouse) homodimer activation. shares compounds with dFosB act-1. purified delta FosB, TAMRA-CDK5 oligo fluorescence polarization; normalised: neutral wells 0, positive control 100. activation, % at 24.9 µM. 2,400 tested, under 10 active. AID 588690;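 active = highest replicate activation at or above 34% and every replicate reaching that threshold; inconclusive = meets only one of the two criteria; inactive = meets neither criterion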;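 note: higher polarization means more probe DNA bound by delta FosB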
Hits are given with their value; i = inactive; ? = inconclusive; nt = not tested or not shown. In the library only some 1.5% were active in any assay of this set; here they are far more common.

SMILES	RAD52 anneal inh	AF4-AF9 inh	RAD54 branch	dFosB act-1	S100A4 inh HTS	dFosB act-2
COc1ccc(OC)c(/C=N/NC(=O)CSc2cc(C)nc3c(OC)cccc23)c1	i	i	nt	37	i	i
Cc1ccsc1/C=N/NC(=O)c1nnn(-c2nonc2N)c1CSc1ccccc1	i	i	i	18	i	i
CC1CC(C)CN(C(=S)SCc2nc(N)nc(Nc3ccccc3)n2)C1 (stereo unspecified)	i	i	nt	38.4	i	i
CC(=O)c1sc(NC(=O)C2CCCN2S(=O)(=O)c2ccccc2F)nc1C (stereo unspecified)	i	i	i	20.8	i	i
COc1ccc(C(=O)NN(C)c2nc(-c3ccccc3)nnc2C(F)(F)F)cc1	nt	nt	i	68.1	nt	i
COc1ccc(S(=O)(=O)N(C)C[C@H]2OCCCC[C@@H](C)Oc3ccc(NC(=O)Nc4cccc5ccccc45)cc3C(=O)N([C@@H](C)CO)C[C@H]2C)cc1	i	i	i	nt	i	nt
C[C@@H]1CCCCO[C@H](CN(C)S(=O)(=O)c2ccc(F)cc2)[C@@H](C)CN([C@H](C)CO)C(=O)c2cc(NS(=O)(=O)c3ccccc3)ccc2O1	i	i	i	nt	i	nt
O=C1COc2ccc(C(=O)CSc3nnc(Cc4ccccc4)o3)cc2N1	i	i	i	i	i	nt
N#Cc1ccccc1/C=N/Nc1nc(-c2ccccc2)c2cc(Cl)ccc2n1	i	nt	i	19.1	i	i
O=C(Nc1ccc(Cl)c(Cl)c1)c1ccc(Cn2c(=O)[nH]c3ccsc3c2=O)cc1	i	i	i	22	i	i
CCNc1c(NS(=O)(=O)c2ccc(OC)c(Cl)c2)c(=O)oc2ccccc12	i	i	i	i	i	nt
COc1ccc2nc(SCC(=O)Nc3ccc4sc(C)nc4c3)c(C#N)cc2c1	nt	nt	i	21.1	nt	i
COCc1cn(CC[C@@H]2CC[C@@H](NC(=O)Cc3cccnc3)[C@H](CO)O2)nn1	i	i	i	nt	i	nt
COc1ccc(C(=O)Nn2c(SCC(=O)NC3CCCCC3)nc3ccccc3c2=O)cc1	nt	nt	i	i	nt	nt
O=C(Cc1csc(Nc2nc(=S)[nH]c3ccccc23)n1)NCc1ccccc1Cl	nt	nt	i	49	nt	i
CC(C)NC(=O)N[C@@H]1CC[C@H](CCNS(=O)(=O)c2ccc(Cl)cc2)O[C@H]1CO	i	i	i	nt	i	nt
Nc1ccc(N(CCO)CCO)cc1	i	i	nt	i	i	nt
COc1ccc(CN(C)C[C@@H]2Oc3c(NS(=O)(=O)c4ccc(F)cc4)cccc3C(=O)N([C@H](C)CO)C[C@@H]2C)cc1	i	i	i	nt	i	nt
CN(C)C(=O)c1cccc(-c2ccc([C@@H]3[C@@H](CO)N4C(=O)CNC[C@@H]34)cc2)c1	i	i	nt	nt	i	nt
O=C1c2cccc3cccc(c23)C(=O)N1c1ccc2ncccc2c1	nt	nt	i	36	nt	i
Cc1cc(C)c(NC(=O)Cn2nnc(C(=O)NCc3ccc4c(c3)OCO4)c2N)c(C)c1	nt	nt	i	75	nt	i
CO[C@H]1CN(C)C(=O)c2cc(NC(=O)C3CC3)ccc2OC[C@H](C)NC[C@@H]1C	i	i	i	nt	i	nt
O=C(NC1CCCCC1)c1ccc(CNc2nc(=S)[nH]c3ccccc23)cc1	i	i	i	19	i	i
S=c1nc(NCc2ccc3c(c2)OCO3)c2ccccc2[nH]1	i	i	i	i	i	nt
Cc1cc(=O)n2c(C(=O)Nc3ccc(C)c(C)c3)c(C(=O)Nc3ccccc3)sc2n1	i	i	nt	34	i	i
SMILES	RAD52 anneal inh	AF4-AF9 inh	RAD54 branch	dFosB act-1	S100A4 inh HTS	dFosB act-2
CN(C)c1ccc2c(c1)[C@H]1C[C@H](CC(=O)NCc3ccc4c(c3)OCO4)O[C@@H](CO)[C@H]1O2	i	i	i	nt	i	nt
COc1cccc(S(=O)(=O)N[C@H]2C=C[C@H](CC(=O)NCc3ccc(F)cc3)O[C@H]2CO)c1	i	i	i	nt	i	nt
Cc1ccc(NC(=O)c2ncc(Cl)c(Cl)c2Cl)cc1C	i	i	i	26	i	i
Cc1cc(C(=O)N/N=C\c2ccc(COc3ccc([N+](=O)[O-])cc3)o2)ccc1[N+](=O)[O-]	nt	nt	i	36	nt	i
Cc1cc(C)c(S(=O)(=O)N2CCc3ccccc32)c(C)c1	i	i	i	27	i	i
Cc1cccc(NC(=S)N/N=C/c2cccc([N+](=O)[O-])c2)c1	nt	nt	i	i	nt	nt

Source: PubChem BioAssay (Broad Institute)
